Legend:
[1] = test system: Rattus norvegicus; test: In vivo hypolipidemic activity, expressed as percent decrease in serum cholesterol in rat, at dosage of 20 mg for 7 days.; assay type: functional
Procedure, shortened: (§1)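 Male Sprague-Dawley rats, 4 weeks old, kept on CE-2 chow for at least 1 week, then grouped (generally five per group). Compound was mixed into CE-2 powder and fed ad libitum for the stated period; controls received plain CE-2 powder. Diet level is given as mg/100 g (mg%), about equal to mg/kg/day. Total serum cholesterol was measured by the Zak et al. method and reported as percent depression versus control group mean. Significance was p < 0.05.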

[2] = species: Rattus norvegicus; test: Hypolipidemic activity expressed as percentage decrease in triglyceride in rat, at dosage of 50 mg for 7 days; assay type: functional
Procedure, shortened: as §1, with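 “triglyceride” for “cholesterol”, “Ryan and Rasho” for “Zak et al.”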

[3] = species: Rattus norvegicus; test: Tested for the hypolipidemic activity, expressed as percent decrease in serum cholesterol in rat, at dosage of 50 mg for 7 days; assay type: functional; procedure, shortened: as §1
[4] = test system: Rattus norvegicus; test: In vivo hypolipidemic activity, expressed as percent decrease in serum triglyceride in rat, at dosage of 20 mg for 7 days.
[5] = species: Rattus norvegicus; test: Hypolipidemic activity, expressed as percent decrease in serum cholesterol in rat, at dosage of 100 mg for 7 days by Zak et al method; assay type: functional; procedure, shortened: as §1
[6] = test system: Rattus norvegicus; test: In vivo hypolipidemic activity, expressed as percent decrease in Triglyceride in rat, at dosage of 100 mg for 7 days.; assay type: functional
Procedure, shortened: as §1, with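 “triglyceride” for “cholesterol”, “Ryan and Rasho” for “Zak et al.”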

Structure (SMILES) | Decrease [2] [%] | Decrease [3] [%] | also measured
CCCCCCCCCCCCCCCCOc1ccc(/C=C(\C)C(=O)O)cc1 | 25 | 17 | Decrease [1]: 9%; Decrease [4]: 1%
C=C(C)C(=O)OCCOC(=O)/C=C/c1ccc(OCCCC)cc1 | 17 | 9 | –
CCCCCCCCCCCCCCOc1cccc(/C=C(\C)C(=O)O)c1 | -11 | -1 | –
CCCCCCCCCCCCCCCCCCOc1ccc(/C=C(\C)C(=O)OCCCCl)cc1 | 11 | 0 | –
CCCCOc1ccc(/C=C/C(=O)OCCS(=O)(=O)[O-])cc1.[Na+] | – | – | Decrease [5]: -1%; Decrease [6]: 9%
CCCCCCCCCCCCCCOc1ccc(/C(C)=C/C(=O)O)cc1 | 41 | 5 | –
CCCCCCCCCCCCCCOc1ccc(/C=C/C(=O)OCCCl)cc1 | -1 | 11 | –
C/C(=C\c1ccc(-c2ccccc2)cc1)C(=O)OCC(O)CO (stereo not given) | -17 | 16 | –
COc1ccc(/C=C/C(=O)OCCCl)cc1 | – | – | Decrease [5]: 0%
CCCCOc1ccc(/C=C/C(=O)OCCO)cc1 | – | – | Decrease [5]: 9%; Decrease [6]: 26%
CCCCCCCCCCOc1ccc(/C=C/C(=O)OCC(O)CO)cc1 (stereo not given) | 14 | -3 | –
CCCCCCCCCCCCCOc1ccc(/C=C(\C)C(=O)OCC(O)CO)cc1 (stereo not given) | 53 | 30 | –
CCCCCCCCCCOc1ccc(/C=C/C(=O)O)cc1 | 18 | 9 | –
C=COC(=O)/C=C/c1ccc(OCCCCCCCC)cc1 | – | – | Decrease [5]: -6%
CCCCCCCCCCOc1ccc(/C=C(\C)C(=O)OCC(O)CO)cc1 (stereo not given) | 52 | 10 | –
C/C=C/C(=O)OCCOC(=O)/C=C/c1ccc(OCCCCCCCCCCCCCCCC)cc1 | – | – | Decrease [5]: 3%; Decrease [6]: 11%
CCCCCCCCCCOc1ccc(/C=C(\C)C(=O)O)cc1 | 43 | 16 | –
CCCCCCCCCCCCOc1ccc(/C=C(\C)C(=O)OCC2COC(C)(C)O2)cc1 (stereo not given) | 41 | 16 | –
CCCCOc1ccc(/C=C/C(=O)OCCCl)cc1 | – | – | Decrease [5]: 0%; Decrease [6]: 26%
CCCCCCCCCCCCOc1ccc(/C=C/C(=O)OCCCl)cc1 | 46 | 16 | –
CCCCCCCCCCCCCCCCCCOc1ccc(/C=C(\C)C(=O)OCC(O)CO)cc1 (stereo not given) | 3 | -1 | –
CCCCCCCCCCCCCCOc1ccc(/C=C(\C)C(=O)OCCN(C)C)cc1.Cl | 35 | 8 | –
CCCCCCCCCCCCOc1ccc(/C=C/C(=O)OCC(O)CO)cc1 (stereo not given) | 38 | 17 | –
C=C(C)C(=O)OCCCOC(=O)/C=C/c1ccc(OCCCCCCCCCCCCCCCC)cc1 | – | – | Decrease [5]: 16%; Decrease [6]: 0%
CCCCCCCCOc1ccc(/C=C(\C)C(=O)OCc2ccccc2)cc1 | 18 | 5 | –

Structure (SMILES) | Decrease [2] [%] | Decrease [3] [%] | also measured
CCCCCCCCCCCCCCOc1ccc(/C=C(\C)C(=O)OCCOC(=O)/C(C)=C/c2ccc(OCCCCCCCCCCCCCC)cc2)cc1 | -9 | -1 | –
CCCCCCCCCCCCCCCCCCOc1ccc(/C=C(\C)C(=O)O)cc1 | -54 | -12 | –
CCCCCCCCCCCCCCOc1ccc(/C=C(\C)C(=O)OC(CO)CO)cc1 | 38 | 9 | –
CCCCCCCCCCCCCCCCOc1ccc(/C=C(\C)C(=O)OCC2COC(C)(C)O2)cc1 (stereo not given) | 3 | 1 | –
CCCCCCCCCCCCCCOc1ccc(/C=C/C(=O)O)cc1 | 0 | 7 | –
C/C(=C\c1ccc(Oc2ccccc2)cc1)C(=O)O | – | – | Decrease [1]: 8%; Decrease [4]: 15%
CCCCCCCCOc1ccc(/C=C/C(=O)OCCCl)cc1 | – | – | Decrease [5]: 5%
CCCCCCCCCCCCCCOc1ccc(/C=C(\C)C(=O)OCC2COC(C)(C)O2)cc1 (stereo not given) | 2 | 9 | –
O=C(/C=C/c1ccc(Oc2ccccc2)cc1)OCCCl | – | – | Decrease [1]: 18%; Decrease [4]: 21%
CCCCCCCCCCCCCCOc1ccc(/C=C(\C)C(=O)OCC(COC(C)=O)OC(C)=O)cc1 (stereo not given) | 41 | 4 | –
CCCCCCCCCCCCCCCCCCOc1ccc(/C=C/C(=O)OCCCCl)cc1 | 3 | 9 | –
CCCCCCCCCCCCOc1ccc(/C=C(\C)C(=O)OCCS(=O)(=O)[O-])cc1.[Na+] | 63 | 27 | –
CCCCCCCCOc1ccc(/C=C(\C)C(=O)O)cc1 | 8 | 10 | –
CCCCCCCCCCCCOc1ccc(/C=C(\C)C(=O)OCc2cccnc2)cc1 | 60 | 24 | –
CCCCOc1ccc(/C=C/C(=O)OCCN2CCCCC2)cc1.Cl | – | – | Decrease [5]: 3%; Decrease [6]: 2%
CCCCOc1ccc(/C=C/C(=O)OCCBr)cc1 | – | – | Decrease [5]: 9%; Decrease [6]: 26%
C=C(C)C(=O)OCCOC(=O)/C=C/c1ccc(OCCCCCCCCCCCC)cc1 | 34 | 13 | –
CCCCCCCCCCCCCCOc1ccc(/C=C(\C)C(=O)OC)cc1 | 44 | 10 | –
CCCCCCCCCCCCCCCCOc1ccc(/C=C/C(=O)OCCBr)cc1 | – | – | Decrease [5]: 7%; Decrease [6]: 6%
CCCCCCCCCCCCCCOc1ccc(/C=C(\C)C(=O)OCC(O)COC(=O)c2cccnc2)cc1 (stereo not given) | 33 | 4 | –
C=C(C)C(=O)OCCOC(=O)/C=C/c1ccc(OCc2ccccc2)cc1 | – | – | Decrease [5]: 13%; Decrease [6]: 33%
CCCCCCCCCCCCCCCCOc1ccc(/C=C/C(=O)OCC(COC(=O)CCC)OC(=O)CCC)cc1 (stereo not given) | 36 | 8 | –
CCCCCCCCCCCCCCCCCCOc1ccc(/C=C(\C)C(=O)OCCCO)cc1 | 14 | 13 | –
C=C(C)C(=O)OCCOC(=O)/C=C(\C)c1ccc(OCCCCCCCCCCCCCCCC)cc1 | – | – | Decrease [5]: 11%; Decrease [6]: 12%
CCCCCCCCCCCCCCCCOc1ccc(/C=C/C(=O)OCCS(=O)(=O)[O-])cc1.[Na+] | – | – | Decrease [5]: 17%; Decrease [6]: 47%

Structure (SMILES) | Decrease [2] [%] | Decrease [3] [%] | also measured
CCCCCCCCCCCCCCCCOc1ccc(/C=C(\C)C(=O)Oc2ccccc2)cc1 | 46 | 12 | –
O=C(/C=C/c1ccc(OCc2ccccc2)cc1)OCCCl | – | – | Decrease [5]: -3%
CCCCCCCCCCCCCCOc1ccc(/C=C(\C)C(=O)OCC(O)CO)cc1 (stereo in doubt; 98) | 9 | -2 | –
CCCCCCCCCCCCOc1ccc(/C=C/C(=O)O)cc1 | 52 | 15 | –
C=C(C)C(=O)OCCOC(=O)/C(C)=C/c1ccc(OCCCCCCCCCCCC)cc1 | 43 | 17 | –
C=CCOc1ccc(/C=C/C(=O)OCCCl)cc1 | – | – | Decrease [5]: -9%; Decrease [6]: 26%
CCCCCCCCCCCCCOc1ccc(/C=C(\C)C(=O)O)cc1 | -4 | 13 | –
C/C(=C\c1ccc(-c2ccc(Cl)cc2)cc1)C(=O)OCC(O)CO (stereo not given) | 18 | 11 | –
CCCCCCCCCCCCCCCCOc1ccc(/C=C(\C)C(=O)OCC(COC(=O)/C(C)=C/c2ccc(OCCCCCCCCCCCCCCCC)cc2)OC(=O)/C(C)=C/c2ccc(OCCCCCCCCCCCCCCCC)cc2)cc1 (stereo not given) | 9 | 0 | –
C=CC(=O)OCCOC(=O)/C=C/c1ccc(OCCCCCCCCCCCCCCCC)cc1 | – | – | Decrease [5]: 6%
CCCCCCCCCCCCCCCCCCOc1ccc(/C=C/C(=O)O)cc1 | 9 | 0 | –
CCCCCCCCOc1ccc(/C=C(\C)C(=O)OCC(O)CO)cc1 (stereo not given) | 21 | 8 | –
CCCCCCCCCCCCCCOc1ccccc1/C=C(\C)C(=O)O | 7 | -9 | –
CCOC(=O)C(C)(C)Oc1ccc(Cl)cc1 [CLOFIBRATE] | 35 | 14 | Decrease [5]: 22%; Decrease [6]: 41%
CCCCCCCCCCCCCCOc1ccc(/C=C(\C)C(=O)OCC(COC(=O)c2cccnc2)OC(=O)c2cccnc2)cc1 (stereo not given) | 17 | 7 | –
CCCCCCCCOc1ccc(/C=C/C(=O)OCCOC(=O)/C=C/c2ccc(OCCCCCCCC)cc2)cc1 | 9 | 4 | –
CCCCCCCCCCCCOc1ccc(/C=C(\C)C(=O)OCCCl)cc1 | 42 | 21 | –
CCCCCCCCCCCCCCCCOC(=O)/C=C/c1ccc(OCCCCCCCCCCCCCCCC)cc1 | 27 | 11 | –
CCCCCCCCCCCCCCOc1ccc(/C=C/C(=O)OCCO)cc1 | 24 | 10 | –
CCCCCCCCCCCCOc1ccc(/C=C(\C)C(=O)OCC(COC(=O)c2ccccc2)OC(=O)c2ccccc2)cc1 (stereo not given) | 47 | 3 | –
CCCCCCCCCCCCCCOc1ccc(/C=C/C(=O)OCC(O)CO)cc1 (stereo not given) | 24 | 26 | –
C=C(C)C(=O)OCCOC(=O)/C=C/c1ccc(OCCCCCCCC)cc1 | – | – | Decrease [5]: 16%; Decrease [6]: -11%
CCCCCCCCCCCCCCOc1ccc(/C=C(\C)C(=O)OCC(O)COC(=O)/C(C)=C/c2ccc(OCCCCCCCCCCCCCC)cc2)cc1 (stereo not given) | 6 | 6 | –
